Assay [1] is described as follows: Selectivity for Trypanosoma cruzi triosephosphate isomerase over human triosephosphate isomerase.
The subject of another assay is Trypanosoma cruzi. Kind of assay: Antiparasitic activity against Trypanosoma cruzi T2 epimastigotes assessed as growth inhibition at 25 uM after 5 days. It is filed as functional. The essentials: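 Late-log epimastigotes were grown axenically at 28 °C in BHI-tryptose with 5% fetal calf serum and seeded at 2×10^6/mL in medium containing compound (DMSO stock; final DMSO ≤1%, 1% DMSO control). Growth was read as A590 at day 0 and day 5. Inhibition = {1 − [(Ap − A0p)/(Ac − A0c)]} × 100. Means of two experiments.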

Assay [2] has as its target Triosephosphate isomerase, glycosomal (Trypanosoma cruzi) (UniProt P52270). Briefly: Inhibition of Trypanosoma cruzi triosephosphate isomerase at 400 uM after 2 hrs. The essentials:
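Recombinant E. coli-expressed enzyme, dialyzed into 100 mM triethanolamine/10 mM EDTA pH 7.4, was incubated with compound (DMSO stock) in 100 mM triethanolamine, 10 mM EDTA, pH 7.4, 10% DMSO at 36 °C for 2 h. An aliquot was then assayed for activity (glyceraldehyde 3-phosphate to dihydroxyacetone phosphate, α-glycerol phosphate dehydrogenase-coupled) with 5 ng enzyme. Irreversible inhibition was scored as loss of activity; means of two experiments.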

This note sets out measurements from ChEMBL document CHEMBL1629474, “Massive screening yields novel and selective Trypanosoma cruzi triosephosphate isomerase dimer-interface-irreversible inhibitors with anti-trypanosomal activity” (Eur J Med Chem, 2010).

Each structure is given as a SMILES string. Calls of active or inactive are those of the source. No rule for the calls is given here.

Broadly, the inhibition is how much of the control response was suppressed.

Chain of Triosephosphate isomerase, glycosomal (Trypanosoma cruzi) (P52270 whole entry): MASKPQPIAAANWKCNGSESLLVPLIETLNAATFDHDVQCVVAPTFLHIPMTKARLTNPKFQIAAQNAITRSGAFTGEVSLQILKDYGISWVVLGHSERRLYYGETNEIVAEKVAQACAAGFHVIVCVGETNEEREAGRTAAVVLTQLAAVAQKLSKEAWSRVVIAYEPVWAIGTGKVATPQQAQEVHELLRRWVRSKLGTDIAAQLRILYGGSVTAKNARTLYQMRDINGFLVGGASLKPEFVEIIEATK

Consider `O=[N+]([O-])c1ccc2c(c1)c(OCc1ccccc1)nn2CCCCCN1CCCCC1`, for which the Ratio in assay [1] was above 4. Besides, the outcome with Trypanosoma cruzi was Active. Moreover, the inhibition in assay [2] turned out to be 0%.

Regarding `CCNC(=S)N/N=C/c1ccc([N+](=O)[O-])o1`, the Ratio in assay [1] is above 4. The outcome in the assay on Trypanosoma cruzi was Active. Besides, the inhibition in assay [2] was determined as 3%.

Regarding `O=[N+]([O-])c1ccc2c(c1)c(OCc1ccccc1)nn2CCOCCN1CCSCC1`, the Ratio in assay [1] was above 4. In addition, the result with Trypanosoma cruzi was Active. This compound returned an inhibition in assay [2] of 12%.

On to `O=C(/C=C/c1ccccc1)c1ccccc1O`, for which the Ratio in assay [1] was above 4. The result in the assay with Trypanosoma cruzi was Active. The inhibition in assay [2] worked out at 15%.

Turning to `CN(C/C=C/c1ccccc1)Cc1ccc2no[n+]([O-])c2c1`, in assay [1], the Ratio was above 4. Moreover, the outcome in the assay on Trypanosoma cruzi was Active. The compound also returned an inhibition in assay [2] of 7%.

`[O-][n+]1onc2ccc(C=Cc3ccc(C(F)(F)F)cc3)cc21`: the Ratio in assay [1] is above 4. The result with Trypanosoma cruzi was Active. Further, in assay [2], the inhibition turned out to be 33%.

Regarding `O=[N+]([O-])c1ccc2c(c1)[n+]([O-])c1n2CCOC1`, in assay [1], the Ratio is above 4. Also, in the assay on Trypanosoma cruzi, the result was Active. For the same compound, in assay [2], the inhibition was 14%.

Turning to `[O-][n+]1onc2ccc(CSCCO)cc21`, the Ratio in assay [1] was above 4. In addition, the result with Trypanosoma cruzi was Active. Moreover, the inhibition in assay [2] was 0%.

`CC(=N\c1ccc(C)cc1)/C(C)=N/c1ccc(C)cc1`: the Ratio in assay [1] was above 4. Moreover, the result in the assay with Trypanosoma cruzi was Active. In assay [2], this compound showed an inhibition of 23%.

`NS(=O)(=O)NCc1ccccc1`: the Ratio in assay [1] was above 4. The outcome with Trypanosoma cruzi was Active. In assay [2], this compound came in with an inhibition of 0%.

In the case of `CCCN(CCC(C)C1CC=C(C)CC1)Cc1ccc2c(c1)=[N+]([O-])C(C)(C)[N+]=2[O-]` (stereo unspecified), in assay [1], the Ratio was above 4. Further, in the assay with Trypanosoma cruzi, the result was Active. In addition, in assay [2], the inhibition amounted to 4%.

In the case of `C=CCNC(=S)N/N=C/c1ccco1`, in assay [1], the Ratio was above 4. Moreover, in the assay on Trypanosoma cruzi, the outcome was Active. This compound also came in with an inhibition in assay [2] of 12%.

As to `CCN(CC)CCCNS(=O)(=O)NCCCN(CC)CC`, the Ratio in assay [1] was above 4. Further, the result in the assay on Trypanosoma cruzi was Active. In assay [2], this compound showed an inhibition of 0%.

For the compound `O=C(/C=C/c1ccc([N+](=O)[O-])o1)NCCCl`, the Ratio in assay [1] was above 4. Moreover, in the assay on Trypanosoma cruzi, the outcome was Active. This compound also returned an inhibition in assay [2] of 13%.

On to `N#Cc1c(N)[n+]([O-])c2ccc(CN3CCN(C/C=C/c4ccccc4)CC3)cc2[n+]1[O-]`, for which the Ratio in assay [1] was above 4. Also, the result in the assay on Trypanosoma cruzi was Active. The compound further yielded an inhibition in assay [2] of 18%.

For `O=[N+]([O-])c1ccc(/N=C/c2ccccc2[N+](=O)[O-])cc1`, in assay [1], the Ratio is above 4. Moreover, in the assay on Trypanosoma cruzi, the outcome was Active. The same compound showed an inhibition in assay [2] of 34%.

For the compound `COc1ccc(/C=C/c2c(C)[n+]([O-])nc[n+]2[O-])cc1`, the Ratio in assay [1] is above 4. The outcome in the assay on Trypanosoma cruzi was Active. The compound also showed an inhibition in assay [2] of 27%.

In the case of `O=C(N/N=C/C=C/c1ccc([N+](=O)[O-])o1)Oc1ccccc1`, in assay [1], the Ratio is above 4. For the same compound, the result in the assay with Trypanosoma cruzi was Active. Further, the inhibition in assay [2] stood at 45%.

With `COCCNC(=O)N/N=C/C=C/c1ccc([N+](=O)[O-])o1`, the Ratio in assay [1] is above 4. Moreover, the result with Trypanosoma cruzi was Active. In addition, the inhibition in assay [2] came to 0%.

For the compound `N#Cc1c2ccccc2[n+]([O-])n1-c1ccc([N+](=O)[O-])cc1`, the Ratio in assay [1] was above 4. Also, the outcome with Trypanosoma cruzi was Active. In assay [2], this compound returned an inhibition of 29%.

As to `Cc1ccc2c(c1)=[N+]([O-])C1(CCCC1)[N+]=2[O-]`, the Ratio in assay [1] is above 4. Also, the result in the assay on Trypanosoma cruzi was Active. The compound also yielded an inhibition in assay [2] of 27%.

With `COc1ccc(NCc2c(-c3ccccc3)no[n+]2[O-])cc1`, in assay [1], the Ratio is above 4. In addition, the outcome with Trypanosoma cruzi was Active. In assay [2], the inhibition came out at 39%.
